In ChEMBL document CHEMBL1122539, “3-Substituent effect and 3-methylene substituent effect on the structure-reactivity relationship of 7 beta-(acylamino)-3-cephem-4-carboxylic acid derivatives studied by carbon-13 and IR spectroscopies” (J Med Chem, 1984):

What was measured:
[1] = Rate constant (Kobs) obtained from IR spectroscopy
[2] = Geometrical mean of MIC calculated from MIC values for Escherichia coli NIHJ JC-2 and Klebsiella pneumoniae SRL-1; format: functional
In short: (§1)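 Agar dilution on sensitivity test agar with serial twofold antibiotic dilutions. Overnight tryptosoy broth cultures of E. coli NIHJ JC-2 and K. pneumoniae SRL-1 were diluted to about 10^6 cells/mL in the same broth, and one loopful was inoculated. Plates were incubated at 37 °C for 18–20 h. MIC was the lowest concentration inhibiting visible growth. The value is the geometric mean of the two strains' MICs.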

[3] = Dissociation constant (Kobs) obtained from IR spectroscopy; f = Not detected; format: physicochemical
[4] = Geometrical mean of MIC calculated from MIC values for Escherichia coli NIHJ JC-2 and Klebsiella pneumoniae SRL-1.; format: functional
In short: as §1

Row | 10^2 kobsd (h^-1) [1] | MIC [2] | Log k [3] | MIC [4] | Compound
1 | 47.3 obs | – | – | – | O=C(Cc1cccs1)[N-]C1C(=O)N2C(C(=O)[O-])=C(C[n+]3ccccc3)CSC12.[Na+] (stereo not given)
2 | 11.1 hr-1 | 25 µg/mL | – | – | CC(=O)OCC1=C(C(=O)[O-])N2C(=O)C(NC(=O)Cc3cccs3)C2SC1.[Na+] (stereo not given)
3 | 15.2 hr-1 | 12.5 µg/mL | – | – | O=C(Cc1ccccc1)NC1C(=O)N2C(C(=O)[O-])=C(Cl)CSC12.[Na+] (stereo not given)
4 | 46.5 hr-1 | 8.84 µg/mL | – | – | CS(=O)(=O)OC1=C(C(=O)[O-])N2C(=O)C(NC(=O)Cc3ccccc3)C2SC1.[Na+] (stereo not given)
5 | 3.1 hr-1 | 8.85 µg/mL | – | – | O=C(Cc1ccccc1)NC1C(=O)N2C(C(=O)[O-])=CCSC12.[Na+] (stereo not given)
6 | – | – | Not detected | 17.7 µg/mL | COC1=C(C(=O)[O-])N2C(=O)C(NC(=O)Cc3ccccc3)C2SC1.[Na+] (stereo not given)
7 | 1.82 hr-1 | > 100 µg/mL | – | – | CCOC(=O)CC1=C(C(=O)[O-])N2C(=O)C(NC(=O)Cc3ccccc3)C2SC1.[Na+] (stereo not given)

Row | Compound | 10^2 kobsd (h^-1) [1] | MIC [2] | Log k [3] | MIC [4]
8 | CC1=C(C(=O)[O-])N2C(=O)C(NC(=O)Cc3ccccc3)C2SC1.[Na+] (stereo not given) | 1.36 hr-1 | 70.7 µg/mL | – | –
